Where a chain is given by its changes, count along the chain named.
How the values were obtained:
WT LasR LBD = target: T1, WT LasR LBD (Pseudomonas aeruginosa, UniProt P25084); experiment: Protein solubility assay, WT LasR LBD produced in E. coli; assay type: cell-based; details: 10 μM compound
T1 sequence (P25084 1-173 limits assumed): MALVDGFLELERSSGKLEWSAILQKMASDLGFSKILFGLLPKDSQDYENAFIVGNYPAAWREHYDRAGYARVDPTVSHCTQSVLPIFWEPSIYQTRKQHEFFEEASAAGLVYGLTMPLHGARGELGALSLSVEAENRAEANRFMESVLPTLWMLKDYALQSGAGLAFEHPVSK
In short: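 E. coli BL21(DE3) with plasmid-borne 6xHis-WT LasR LBD were grown overnight, diluted 1:500 in LB with ampicillin and grown to OD600 0.5. Cells were induced with 1 mM IPTG plus test compound at 10 μM final, then shaken 4 h at 25°C or 37°C. Whole-cell lysate and soluble fractions were compared by band intensity. Fraction soluble = soluble band / whole-cell lysate band.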

LasR LBD = target: T2, LasR LBD (Pseudomonas aeruginosa, UniProt P25084); experiment: Thermal shift assay, LasR LBD:BB0126; assay type: binding
T2 sequence (P25084 1-173 limits assumed): T1 sequence (P25084 1-173 limits assumed)
In short: (§1)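 6xHis-LasR LBD (WT or T75V/Y93F/A127W) was expressed in E. coli BL21(DE3) with 1 mM IPTG and 100 μM ligand (4 h, 25°C), then purified by Ni-NTA and size exclusion. Ligand-bound protein at 5 μM in 20 mM Tris-HCl pH 8, 200 mM NaCl, 1 mM DTT, with DMSO or 10 μM ligand, stood 15 min at room temperature. SYPRO Orange was added just before the run. Heating from 25 to 99°C at 0.05°C/s; fluorescence on ROX setting.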

WT LasR [1] = target: T3, WT LasR (Pseudomonas aeruginosa, UniProt P25084); experiment: Pyocyanin assay, ΔlasI strain with WT LasR; assay type: cell-based, Pseudomonas aeruginosa PA14; details: 10 μM
T3 sequence (P25084 1-239): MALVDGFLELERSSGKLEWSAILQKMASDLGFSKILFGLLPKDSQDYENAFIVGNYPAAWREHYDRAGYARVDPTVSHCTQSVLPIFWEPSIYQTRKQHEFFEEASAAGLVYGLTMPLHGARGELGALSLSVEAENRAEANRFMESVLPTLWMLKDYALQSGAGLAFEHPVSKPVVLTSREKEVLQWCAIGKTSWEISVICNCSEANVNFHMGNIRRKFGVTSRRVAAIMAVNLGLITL
In short: (§2)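 Overnight LB cultures of PA14 lasI (WT lasR) or lasI lasR T75V/Y93F/A127W were grown at 37°C, diluted (100 μL into 3 mL LB) and shaken 8 h at 37°C. They were then diluted 2 μL into 2 mL LB with DMSO or compound and shaken 17 h at 37°C. OD600 was read, then supernatant OD695 after centrifugation. Pyocyanin = OD695/OD600. n=3, SEM.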

LasR LBD T75V/Y93F/A127W = target: T4, LasR LBD T75V/Y93F/A127W (Pseudomonas aeruginosa, UniProt P25084, A127W/T75V/Y93F); experiment: Thermal shift assay, LasR LBD T75V/Y93F/A127W:BB0126; assay type: binding; details: for effect of excess ligand on Tm: LasR LBD T75V/Y93F/A127W:BB0126 with 10 μM excess ligand
T4 sequence (P25084 1-173 T75V/Y93F/A127W limits assumed): T1 sequence (P25084 1-173 limits assumed) with T75V, Y93F, A127W
In short: as §1

WT LasR [2] = target: T3, WT LasR; experiment: P. aeruginosa PA14 rhlA-mNG reporter assay, WT lasR; assay type: cell-based, Pseudomonas aeruginosa PA14; details: ΔlasI P. aeruginosa PA14, 10 μM
In short: (§3)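 P. aeruginosa PA14 lasI strains carried WT or T75V/Y93F/A127W lasR at the native chromosomal locus and a chromosomal prhlA-mNG fusion. Overnight cultures were diluted 1:1000 in LB with test compound at 10 μM and grown at 37°C for 8 h. Cells were pelleted and resuspended in PBS. Fluorescence was read at ex 485/em 535 nm, with A600 measured in parallel. n=3, SEM; multiple t-tests.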

WT LasR [3] = experiment: E. coli lasB-lux reporter assay, WT LasR; assay type: cell-based, Pseudomonas aeruginosa; details: LasR T75V, Y93F and A127W single mutations, each relative to WT LasR
WT LasR [4] = target: T3, WT LasR; experiment: E. coli lasB-lux reporter assay, WT LasR; assay type: cell-based
LasR T75V/Y93F/A127W [5] = target: T5, LasR T75V/Y93F/A127W (Pseudomonas aeruginosa, UniProt P25084, A127W/T75V/Y93F); experiment: Pyocyanin assay, ΔlasI strain with LasR T75V/Y93F/A127W; assay type: cell-based, Pseudomonas aeruginosa PA14; details: 10 μM
T5 sequence (P25084 1-239 T75V/Y93F/A127W): T3 sequence (P25084 1-239) with T75V, Y93F, A127W
In short: as §2

LasR T75V/Y93F = target: T6, LasR T75V/Y93F (Pseudomonas aeruginosa, UniProt P25084, T75V/Y93F); experiment: E. coli lasB-lux reporter assay, LasR T75V/Y93F; assay type: cell-based
T6 sequence (P25084 1-239 T75V/Y93F): T3 sequence (P25084 1-239) with T75V, Y93F

luciferase = experiment: Off-target inhibition of luciferase in the E. coli lasB-lux reporter strain; assay type: cell-based; details: high concentrations (>10 μM)
LasR T75V/A127W = target: T7, LasR T75V/A127W (Pseudomonas aeruginosa, UniProt P25084, A127W/T75V); experiment: E. coli lasB-lux reporter assay, LasR T75V/A127W; assay type: cell-based
T7 sequence (P25084 1-239 T75V/A127W): T3 sequence (P25084 1-239) with T75V, A127W

LasR R61A = target: T8, LasR R61A (Pseudomonas aeruginosa, UniProt P25084, R61A); experiment: E. coli lasB-lux reporter assay, LasR R61A; assay type: cell-based
T8 sequence (P25084 1-239 R61A): T3 sequence (P25084 1-239) with R61A

LasR T75V/Y93F/A127W [6] = target: T5, LasR T75V/Y93F/A127W; experiment: E. coli lasB-lux reporter assay, LasR T75V/Y93F/A127W; assay type: cell-based
LasR T75V = target: T9, LasR T75V (Pseudomonas aeruginosa, UniProt P25084, T75V); experiment: E. coli lasB-lux reporter assay, LasR T75V; assay type: cell-based
T9 sequence (P25084 1-239 T75V): T3 sequence (P25084 1-239) with T75V

LasR T75V/Y93F/A127W [7] = target: T5, LasR T75V/Y93F/A127W; experiment: P. aeruginosa PA14 rhlA-mNG reporter assay, lasR T75V/Y93F/A127W; assay type: cell-based, Pseudomonas aeruginosa PA14; details: ΔlasI P. aeruginosa PA14, 10 μM
In short: as §3

LasR Y93F = target: T10, LasR Y93F (Pseudomonas aeruginosa, UniProt P25084, Y93F); experiment: E. coli lasB-lux reporter assay, LasR Y93F; assay type: cell-based
T10 sequence (P25084 1-239 Y93F): T3 sequence (P25084 1-239) with Y93F

LasR Y93F/A127W = target: T11, LasR Y93F/A127W (Pseudomonas aeruginosa, UniProt P25084, A127W/Y93F); experiment: E. coli lasB-lux reporter assay, LasR Y93F/A127W; assay type: cell-based
T11 sequence (P25084 1-239 Y93F/A127W): T3 sequence (P25084 1-239) with Y93F, A127W

SMILES | soluble WT LasR LBD (WT LasR LBD; induction at 25°C) | pyocyanin production (WT LasR [1]) | effect of excess ligand on Tm (LasR LBD T75V/Y93F/A127W) | activation of prhlA-mNG (WT LasR [2]) | EC50 (WT LasR [4]) [nM] | pyocyanin production (LasR T75V/Y93F/A127W [5]) | EC50 (LasR T75V/Y93F) [nM] | off-target inhibition of luciferase (luciferase) | EC50 (LasR T75V/A127W) [nM] | EC50 (LasR T75V/Y93F/A127W [6]) [nM] | EC50 (LasR T75V) [nM] | activation of prhlA-mNG (LasR T75V/Y93F/A127W [7]) | further results
CCCCCCCCCC(=O)CC(=O)N[C@H]1CCOC1=O [3OC12HSL, N-3-oxo-dodecanoyl-L-homoserine lactone, reference compound] | yielded soluble WT LasR LBD | induced pyocyanin production | had no effect | – | – | – | – | – | – | – | – | – | stabilization by exogenous ligand (LasR LBD; LasR LBD:BB0126 with 10 μM exogenous 3OC12HSL): highly effective at binding to and stabilizing the LasR LBD
CS(=O)(=O)c1cccc(OCCCC(=O)N[C@H]2C[C@@H]3C[C@@H]3C2=O)c1 (relative stereo) [BB0126, 4-(3-(methylsulfonyl)phenoxy)-N-(rel-(1S,3S,5S)-2-oxobicyclo[3.1.0]hexan-3-yl)butanamide] | yielded soluble WT LasR LBD | – | further enhanced the Tm | not in response to BB0126 | > 3100 | responded to BB0126 | 600 | caused off-target inhibition of luciferase | 50 | 50 | 1500 | activated the reporter | fold lower EC50 with the mutations (WT LasR [3]): 2-to 6 fold; soluble WT LasR LBD (WT LasR LBD; induction at 37°C): significantly less soluble; melting temperature peak (LasR LBD; LasR LBD:BB0126 in the presence of excess BB0126 (10 μM)): 49.9 °C; thermal stability of the complex (LasR LBD; LasR LBD:BB0126 without additional ligand): unstable above room temperature; EC50 (LasR R61A): > 10000 nM; Tm (LasR LBD T75V/Y93F/A127W; LasR LBD T75V/Y93F/A127W:BB0126 without additional ligand): 46.8 °C
O=C(CCCOc1cccc(Br)c1)N[C@H]1C[C@@H]2C[C@@H]2C1=O (relative stereo) [BB0020, 4-(3-bromophenoxy)-N-(rel-(1S,3S,5S)-2-oxobicyclo[3.1.0]hexan-3-yl)butanamide] | yielded soluble WT LasR LBD | activated both LasR alleles equally | – | activated prhlA-mNG | 6 | activated both LasR alleles equally | 20 | caused off-target inhibition of luciferase | 20 | 20 | 15 | activated the reporter | EC50 (LasR Y93F): 15 nM; EC50 (LasR Y93F/A127W): 100 nM

— article PMC6601336 (ACS chemical biology, 2019)
